# Published values pooled from the literature.
# Target: Sigma non-opioid intracellular receptor 1 (SIGMAR1, Homo sapiens, UniProt Q99720)
Structure (SMILES),effect on,method,setting,Ki [nM]
CCCn1nc(C(=O)N2CCCCC2)c2c1CCC(NCCN1CCCCC1)C2 (stereo not drawn),ligand displacement,radioligand,,> 10000
COc1ccccc1N1CCN(CCCCNC(=O)c2cc3cc(O)ccc3[nH]2)CC1,cell-free assay,,,> 10000
COc1cc2c(cc1OC)CN(CCCCn1ccc3c(OC)cccc31)CC2,ligand displacement,radioligand,cell membranes,259
CCN(CC)CCCC(C)Nc1ccnc2cc(Cl)ccc12 (stereo not drawn),ligand displacement,radioligand,,741
OCCCN1CC[C@@H]2C[C@H]1c1cc(-c3ccc(C(F)(F)F)cc3)ccc12,ligand displacement,radioligand,,167
COc1ccc2ccn(CCCCN3Cc4cc(OC)c(OC)cc4C3)c2c1,ligand displacement,radioligand,cell membranes,70
CC(C)(C)Oc1cc(CCC(C)(C)N2Cc3ccc(S(C)(=O)=O)cc3C2)ccc1O,ligand displacement,radioligand,cell membranes,63
COc1ccc2ccn(CCCCN3CCc4cc(OC)c(OC)cc4C3)c2c1,ligand displacement,radioligand,cell membranes,357
CCCn1nc(C(=O)N(C)C)c2c1CCC(NCc1ccc(Cl)cc1)C2 (stereo not drawn),ligand displacement,radioligand,,> 10000
COc1ccc2[nH]c(C(=O)NC/C=C/CN3CCN(c4ccccc4OC)CC3)cc2c1,cell-free assay,,,> 10000
CCCn1nc(C(=O)N2CCCCC2)c2c1CCC(N1CCN(c3ccc([N+](=O)[O-])cc3)CC1)C2 (stereo not drawn),ligand displacement,radioligand,,1590
COc1ccccc1N1CCN(CCCCNC(=O)c2cc3cc(OCCF)ccc3[nH]2)CC1,cell-free assay,,,> 10000
